In ChEMBL document CHEMBL2401628, “Low toxicity and unprecedented anti-osteoclast activity of a simple sulfur-containing gem-bisphosphonate: a comparative study” (Eur J Med Chem, 2013) one finds inhibition and Activity data, which are given here for 7 compounds.

Calls of active or inactive are those of the source. No cut-off for these calls is given here.

The subject of one data set is PBMC. Description: Antiosteoclast activity in human PBMC assessed as reduction of osteoclasts formation by measuring TRAcP positive multinucleated cells at 10 uM after 7 days. The data set is classed as functional, cell-based. Summed up: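 Blood mononuclear cells from healthy donors, adhered 1 h, then cultured 7 days in osteoclast differentiation medium with drug added from the start. Cells were fixed in 3% paraformaldehyde/2% sucrose, permeabilized in 0.5% Triton, and stained for TRAcP for 60 min at 37 °C. TRAcP-positive multinucleated cells were counted as % of untreated differentiated cultures, duplicate wells, 4 cultures from 2 donors.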

Data set [1] deals with L929. Put plainly: Cytotoxicity against mouse L929 cells assessed as reduction of cell viability at 100 uM after 72 hrs by neutral-red uptake assay. The data set is classed as cell-based. Conditions: l929, 72 h. Summed up: (§1)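 Mouse L929 fibroblasts in DMEM with 10% FCS, seeded 0.8 × 10³ cells/well and allowed to adhere 24 h. They were then exposed to serial dilutions of compound (stocks 10 mM in PBS pH 7.4) for 72 h; untreated medium served as negative control. Cells took up 0.4% neutral red diluted 1:80 for 2 h at 37 °C, and dye was extracted in 50% ethanol/1% acetic acid and read at 540 nm. Result is the OD ratio of treated to negative control, triplicate wells, 5 experiments.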

The test system of data set [2] is L929. Put plainly: Cytotoxicity against mouse L929 cells assessed as reduction of cell viability at 10 to 100 uM after 72 hrs by neutral-red uptake assay. The data set is classed as cell-based. To be noted: l929, 72 h. In short, it runs like this:
as §1

Another data set concerns Hydroxyapatite. Put plainly: Binding affinity to hydroxyapatite at 0.07 mmol up to 120 hrs by 31P NMR-spectroscopy relative to H3PO4.
Data set [3] deals with Osteoclast. Description: Inhibition of human osteoclast-mediated type 1 bone collagen degradation assessed as release of europium-labeled collagen fragments at 0.1 uM after 7 days by time-resolved fluorescence assay. The data set is classed as functional, cell-based. In short, it runs like this:
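Mononuclear cells were seeded on Europium-labelled human type I collagen and cultured 7 days in differentiation medium, then drug was added; total culture time was 14 days. Released fragments in supernatant were measured by time-resolved fluorescence (excitation 340 nm, emission 615 nm). Result is the RFU ratio of treated to untreated osteoclasts, quadruplicate wells, 2 donors.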

Data set [4] has as its system Osteoclast. Put plainly: Inhibition of human osteoclast-mediated type 1 bone collagen degradation assessed as release of europium-labeled collagen fragments at 10 uM after 7 days by time-resolved fluorescence assay. The data set is classed as functional, cell-based. Summed up:
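Adherent monocytes from Ficoll-isolated peripheral blood of healthy donors were seeded on human type I bone collagen and differentiated in osteoclast medium for 7 days. They were then exposed to three drug concentrations until day 14. Supernatant was mixed with fluorophore-releasing reagent and Europium-labelled fragments were read by time-resolved fluorescence (ex 340, em 615 nm). Values are the RFU ratio of treated to untreated osteoclasts, from 2 donors in quadruplicate.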

The test system of data set [5] is Osteoclast. Put plainly: Proapoptotic activity in human osteoclasts at 10 uM after 7 days using Hoechst 33258 staining. The data set is classed as functional, cell-based. In short, it runs like this:
(§2)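 Blood mononuclear cells from donors were differentiated into osteoclasts for 7 days, then exposed to drug for a further 7 days. After fixing, cells were stained with phalloidin-TRITC 0.3 mg/mL plus Hoechst 33258 for 30 min at room temperature. Multinucleated F-actin-ring cells with apoptotic nuclear bodies were counted over the whole well as % of all multinucleated cells, duplicate wells, 4 cultures from 2 donors.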

Data set [6] has as its system Osteoclast. Description: Induction of apoptosis in human osteoclasts at 100 uM after 7 days using Hoechst 33258 staining. The data set is classed as functional, cell-based. In short, it runs like this:
as §2

Data set [7] deals with L929. Description: Cytotoxicity against mouse L929 cells assessed as reduction of cell viability after 72 hrs by neutral-red uptake assay. The data set is classed as cell-based. Conditions: l929, 72 h. Summed up: as §1

As for `O=P(O)(O)C(CNc1ccccc1)P(=O)(O)O`, the inhibition result in the data set on PBMC is “Active”. Besides, the Activity result in the data set with L929 [1] was “Toxic”; in the data set on L929 [2], “Toxic”; in the data set on Hydroxyapatite, 66%.

With `O=P(O)(O)C(CSc1ccccc1)P(=O)(O)O`, the inhibition result with PBMC is “inactive”. Besides, the figures for the Activity result in the data set on L929 [1], in the data set on L929 [2] and in the data set with Hydroxyapatite were “Toxic”, “Toxic” and 34%, respectively.

On to `O=P(O)(O)C(CSCCO)P(=O)(O)O`, for which the inhibition result in the data set on Osteoclast [3] was “inactive”. Further, the inhibition entry in the data set with Osteoclast [4] and in the data set with PBMC was “Active” throughout. Further, the result in the data set on Osteoclast [5] and with Osteoclast [6] was Active. Moreover, the values for the Activity result in the data set on L929 [1], in the data set with L929 [2] and in the data set on Hydroxyapatite were “Toxic”, “Toxic” and 70%, respectively.

In the case of `O=P(O)(O)C(O)(Cn1ccnc1)P(=O)(O)O`, the Activity with Hydroxyapatite worked out at 82%.

Regarding `NCCC(O)(P(=O)(O)O)P(=O)(O)O` [PAMIDRONIC ACID], the inhibition entry in the data set with Osteoclast [3] was “inactive”. In the data set with Osteoclast [5], the outcome was inactive. Further, the result in the data set on Osteoclast [6] was Active. In addition, in the data set with PBMC, the inhibition result was “Active”. Moreover, in the data set on L929 [7], the Activity result is “Dose-dependent effect”.

For the compound `O=P(O)(O)C(CN1CCOCC1)P(=O)(O)O`, the inhibition entry in the data set with PBMC is “Active”. The Activity result in the data set with L929 [1] is “Toxic”; in the data set on L929 [2], “Toxic”; with Hydroxyapatite, 65%.

For `O=P(O)(O)C(CNc1ccccn1)P(=O)(O)O`, the inhibition result in the data set on Osteoclast [3], in the data set with Osteoclast [4] and with PBMC was “Active” throughout. Besides, the outcome in the data set with Osteoclast [5] and in the data set on Osteoclast [6] was Active. The Activity result with L929 [7] is “Dose-dependent effect”; in the data set on Hydroxyapatite, 94%.
